Screening results: PubChem BioAssay, several laboratories
ANO1 activ – TMEM16A chloride channel activators or potentiators, primary screen, cell-based, HTS; Anoctamin-1 (Mus musculus), Q8BHY3; HEK293 TMEM16A/YFP-H148Q/I152L, iodide quench fluorescence; stronger effect = lower value; B-score at 10 µM; hit rate 0.3% among 340,000; AID 623877, 2012;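 active means fluorescence-ratio B-score plate-corrected deviation score at least 3 library SD below zero, with starting fluorescence score within 5 deviations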;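 further: channel opened by trigger with iodide after compound preincubation; score built on the fluorescence ratio of max minus min over baseline; more negative score means more quench and so TMEM16A activation or potentiation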
TMEM16A inh – TMEM16A chloride channel inhibitors, primary screen, cell-based, HTS; HEK293 TMEM16A/YFP iodide influx fluorescence, ionomycin; hit rate 1.2% among 310,000; Anoctamin-1 (Mus musculus), Q8BHY3; normalized B-score (activity score, 25-100; higher = stronger inhibition) at 10 µM;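 active means ratio plate-corrected score three or more library SD toward inhibition, starting fluorescence score within five deviations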;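 further: score derived from kinetic fluorescence span divided by baseline fluorescence per well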
MC4R ag barr – MC4R agonists recruiting beta-arrestin, primary screen, cell-based, luminescence, agonist arm of biased-ligand search. Melanocortin receptor 4 (Homo sapiens), P32245. U2OS MC4R beta-arrestin complementation; percent of melanotan II response, DMSO zero. activation, % at 8.9 µM. hit rate 0.98% among 360,000. AID 540308, 2011;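 active means activation above a per-plate cutoff, the mean activation of sample wells on that plate plus 3 SD, cut at about 8% in these data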
Target sequence (P32245 whole entry, looked up): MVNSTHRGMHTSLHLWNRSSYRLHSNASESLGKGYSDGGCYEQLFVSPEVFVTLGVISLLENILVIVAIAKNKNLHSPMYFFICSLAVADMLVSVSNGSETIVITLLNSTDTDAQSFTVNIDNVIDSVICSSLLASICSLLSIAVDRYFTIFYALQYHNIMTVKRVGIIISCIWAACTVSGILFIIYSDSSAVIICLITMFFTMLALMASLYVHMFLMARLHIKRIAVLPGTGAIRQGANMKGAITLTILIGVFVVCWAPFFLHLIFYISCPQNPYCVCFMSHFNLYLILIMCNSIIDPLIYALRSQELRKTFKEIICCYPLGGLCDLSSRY
beta cell repl – inducers of MIN6 beta-cell proliferation, primary screen, ATP luminescence, uHTS; MIN6 cells proliferation, ATPlite luminescence, 48 h; cells starved in 0.2% serum; 100% = growth in 10% serum; proliferation, % at 10 µM; hit rate 0.29% among 330,000;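 active means compounds whose signal lies at least 3.5 SD above the mean of all wells on their plate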;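 further: 0% = DMSO-treated cells in low-serum medium and 100% = 10% serum control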
MC4R antag cAMP – MC4R antagonists of cAMP signaling, primary screen, cell-based, TR-FRET, antagonist arm of biased-ligand search. Melanocortin receptor 4 (Homo sapiens), P32245. MC4R-expressing cells, MTII-stimulated cAMP, LANCE TR-FRET. inhibition, % at 6.5 µM. hit rate 0.48% among 360,000. AID 540295, 2011;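 active means inhibition above its plate's cutoff, the mean of tested wells on that plate plus 3 SD, cut at about 29% in these data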;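 further: 0% = Melanotan II alone and 100% = Melanotan II plus saturating MCL0020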
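Assay system: human MC4R-expressing U2OS cells; reagent: Melanotan II stimulation of cells; dosing: 6.5 µM single dose; timing: compound 30 min, challenge 1 h, detection 1 h; signal: TR-FRET cAMP assay; replicates: one well per compound, no replicates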
HTR2A ag – mouse Htr2a agonists via beta-arrestin recruitment, primary screen, cell-based, luminescence; hit rate 0.66% among 360,000; activation, % at 7.6 µM; CHO-K1 mHTR2A beta-arrestin complementation; percent of 30 µM serotonin response; 5-hydroxytryptamine receptor 2A (Mus musculus), P35363;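 active means activation above a run cutoff, the mean activation of all tested compounds plus 3 SD, cut at about 14% in these data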;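 further: 0% = plate median of compound wells and 100% = 30 µM serotonin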
TMEM16A reconf – TMEM16A chloride channel inhibitors, confirmation, cell-based, re-confirmation | inhibition, % at 10 µM | hit rate 39% among 2,300 | shares compounds with TMEM16A inh | HEK293 TMEM16A/YFP-H148Q, iodide quench fluorescence; ionomycin added to raise cell calcium | AID 652189, 2013;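 active means mean duplicate percent inhibition, scaled so buffer wells are 0 and the reference blocker 100, over three buffer SD above buffer mean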
TMEM16A Ca cntr – calcium mobilization in TMEM16A/YFP HEK293 cells, confirmation, counter-screen for TMEM16A inhibitor project; hit rate 2% among 2,300; Fluo4 calcium mobilization; calcium response (% of ionomycin), % at 10 µM; shares compounds with TMEM16A inh; AID 652231, 2013;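 active means duplicate-averaged calcium signal over 20% of the ionomycin maximum, relative to buffer baseline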;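 further: each well's signal is peak minus trough fluorescence divided by its pre-addition baseline; 0% = buffer wells and 100% = ionomycin wells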
Parental YFP cnt – iodide YFP quench changes in parental YFP-HEK293, counter-screen for TMEM16A inhibitor project, cell-based; shares compounds with TMEM16A inh; AID 652233, 2013; YFP ratio F(max-min)/F0 at 10 µM; ionomycin; 2,300 tested, under 10 active;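 active means yellow fluorescent protein signal ratio exceeding the buffer control mean by over 5 SD of those controls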;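 further: ratio is mean of duplicate wells from kinetic YFP trace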
ClC-1 rat inh – ClC-1 chloride channel inhibition, selectivity assay for TMEM16A inhibitor project, cell-based, voltage-dependent ClC-1 | shares compounds with TMEM16A inh | CHO ClC-1-YFP, iodide influx fluorescence quench; iodide control reads 0, buffer control 100 | ratio percent, % at 10 µM | 2,300 tested, under 10 active | AID 652236, 2013;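 active means duplicate-mean ratio percent above the mean of iodide-only control wells, which defines zero, plus 5 of their SD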;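 further: higher percent means stronger block of ClC-1 iodide influx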
* hit, by the source's call; i = inactive; / = no result given. The list is not random: actives were taken first. Their share in the collection is about 3.4%.

SMILES	ANO1 activ	TMEM16A inh	MC4R ag barr	beta cell repl	MC4R antag cAMP	HTR2A ag	TMEM16A reconf	TMEM16A Ca cntr	Parental YFP cnt	ClC-1 rat inh
CCn1c(SCC(=O)Nc2ccc(Cl)cc2)nc2nc3c(cc2c1=O)CCCC3	i	i	0	-4	12	2	/	/	/	/
COc1ccc(CN(C)C(=O)c2ccc(NS(=O)(=O)c3ccccc3)cc2)c(OC)c1	i	i	1	0	6	-1	/	/	/	/
Cc1ccc(NC(=O)CN(C)C(=O)c2ccccc2Sc2ccccc2C#N)cc1	i	i	1	1	9	1	/	/	/	/
COCCn1c(CN2CCN(c3ccc(OC)cc3)CC2)nc2c1c(=O)n(C)c(=O)n2C	i	25*	0	-1	0	1	i	i	-1.2	-3
CC(C)(C)c1ccc(OCCOCCn2cnc3ccccc3c2=O)cc1	i	25*	-2	3	6	-3	20%*	i	-1.2	-10
CCCC(=O)Nc1c2c(nn1-c1ccc(C)cc1)CS(=O)(=O)C2	i	100*	-2	-1	1	7	i	i	-1	-10
O=C(Nc1ccc(Nc2ccncc2)cc1)c1ccc(Nc2ccnc3ccc([N+](=O)[O-])cc23)cc1[N+](=O)[O-]	i	25*	-1	/	0	-10	i	i	-0.99	-4
O=C1C(=NO)CCc2ccccc21	i	/	-1	/	7	4	/	/	/	/
c1csc(-c2noc(COc3ccc4c(c3)CCCC4)n2)c1	i	i	4	-3	15	0	i	i	-1.2	-13
CC(NC(=O)C1CCC1)c1ccc2c(c1)OCO2 (centres undefined)	i	25*	1	-5	7	1	i	i	-0.89	-5
Cc1cc(=O)oc2cc(OCC(O)CN3CCc4ccccc4C3)ccc12 (centres undefined)	i	25*	3	-2	-4	5	i	i	-1.3	-8
Clc1ccc(CSc2nccn2Cc2ccccc2)cc1	i	100*	-1	-6	8	-3	44%*	i	-0.84	-5
Oc1ccccc1-c1cc(C(F)(F)C(F)F)[nH]n1	i	100*	1	-2	9	-4	i	i	-0.82	-13
COc1ccccc1NC(=O)COC(=O)c1ccc(N2CCCC2=O)cc1	i	/	-5	0	4	-1	/	/	/	/
COc1ccccc1C(=O)N/C(=C\c1cn(S(=O)(=O)N(C)C)c2ccccc12)C(=O)N1CCN(C)CC1	/	/	0	/	12	-2	/	/	/	/
Cc1cc(C)c2nc(NNC(=O)c3ccc(S(=O)(=O)N4CCCC(C)C4)cc3)sc2c1 (centres undefined)	i	i	1	-7	20	13	/	/	/	/
COCC(=O)Nc1ccc2c(c1)OCC(=O)N2Cc1ccc(C)cc1	i	i	0	0	1	1	/	/	/	/
Cc1ccc(OCc2cc(C(=O)NC3CCCCC3)no2)cn1	i	i	-2	-5	2	8	/	/	/	/
Nc1ccc2c(c1)C(=O)c1ccccc1-2	i	i	0	3	-13	-1	/	/	/	/
COc1cc(C(=O)Oc2cccc(Nc3ncnc4ccccc34)c2)cc(OC)c1OC	i	100*	4	-2	5	11	22%*	i	-1.1	-22
CCOC(=O)C1(C)CCCN(C(=O)c2ccc(OC)cc2)C1 (centres undefined)	/	/	-1	/	7	-3	/	/	/	/
O=[N+]([O-])c1ccc(N2N=C(c3ccco3)CC2c2ccccc2)cc1 (centres undefined)	i	i	-3	-4	-2	-2	27%*	i	-0.81	8
Cc1nc(NC(=O)c2ccccc2)sc1Cc1ccc2c(c1)OCO2	i	i	-4	-3	1	-2	/	/	/	/
CN(Cc1cn(C)nc1-c1ccc(Oc2ccccc2)cc1)Cc1cnc2ccccn12	i	25*	4	-6	9	-4	24%*	22%*	-1.2	-13
COc1ccc(NC(=O)N2CCCC2)cc1OC	i	25*	-2	0	1	2	i	i	-1.1	-7
CCCCCN(C(=O)CCC(=O)OC(C)C(=O)Nc1ccccc1C)c1c(N)n(CCCC)c(=O)[nH]c1=O (centres undefined)	/	/	1	/	4	5	/	/	/	/
COc1ccc(Cl)cc1NC(=O)/C=C/C(=O)O	i	i	1	-2	2	8	/	/	/	/
O=C(CCc1ccc(S(=O)(=O)NCCc2ccccc2)cc1)N1CCN(Cc2ccc3c(c2)OCO3)CC1	i	25*	1	-1	2	12	i	i	-0.82	-3
